Tests used:
[1] = target: Cholinesterase (Homo sapiens, UniProt P06276); test: Inhibition of butyrylcholine esterase
[2] = target: Acetylcholinesterase (Homo sapiens, UniProt P22303); test: Inhibition of acetylcholine esterase
In short: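 Acetylcholinesterase activity measured with acetylthiocholine substrate. Inhibitor at six concentrations in 5-fold steps from a maximum of 100 µM, duplicate measurements averaged. IC50 from variable-slope sigmoidal dose-response fit.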

[3] = Clearance in Sprague-Dawley rat at 1.1 mg/kg, iv and 2.2 mg/kg, po; format: ADME, organism-based; conditions: in vivo
In short: (§1)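 Rat PK study, one rat per time point. Dosed i.v. and p.o. by gavage in 10% hydroxypropyl cyclodextrin in phosphate buffer pH 7.0; one compound was given in 20% Tween 80 plus 5% glucose in phosphate buffer pH 7.0. Plasma was diluted 1:1 with 10% methanol and centrifuged, then quantified by turbulent-flow chromatography–MS/MS against plasma calibration curves spanning 10-3000 ng/mL.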

[4] = Oral bioavailability in Sprague-Dawley rat at 2.2 mg/kg, po; format: ADME, organism-based; conditions: in vivo; in short: as §1
[5] = target: T1, Hormone-sensitive lipase (Homo sapiens, UniProt Q05469); test: Inhibition of recombinant human hormone-sensitive lipase
T1 sequence (Q05469 whole entry): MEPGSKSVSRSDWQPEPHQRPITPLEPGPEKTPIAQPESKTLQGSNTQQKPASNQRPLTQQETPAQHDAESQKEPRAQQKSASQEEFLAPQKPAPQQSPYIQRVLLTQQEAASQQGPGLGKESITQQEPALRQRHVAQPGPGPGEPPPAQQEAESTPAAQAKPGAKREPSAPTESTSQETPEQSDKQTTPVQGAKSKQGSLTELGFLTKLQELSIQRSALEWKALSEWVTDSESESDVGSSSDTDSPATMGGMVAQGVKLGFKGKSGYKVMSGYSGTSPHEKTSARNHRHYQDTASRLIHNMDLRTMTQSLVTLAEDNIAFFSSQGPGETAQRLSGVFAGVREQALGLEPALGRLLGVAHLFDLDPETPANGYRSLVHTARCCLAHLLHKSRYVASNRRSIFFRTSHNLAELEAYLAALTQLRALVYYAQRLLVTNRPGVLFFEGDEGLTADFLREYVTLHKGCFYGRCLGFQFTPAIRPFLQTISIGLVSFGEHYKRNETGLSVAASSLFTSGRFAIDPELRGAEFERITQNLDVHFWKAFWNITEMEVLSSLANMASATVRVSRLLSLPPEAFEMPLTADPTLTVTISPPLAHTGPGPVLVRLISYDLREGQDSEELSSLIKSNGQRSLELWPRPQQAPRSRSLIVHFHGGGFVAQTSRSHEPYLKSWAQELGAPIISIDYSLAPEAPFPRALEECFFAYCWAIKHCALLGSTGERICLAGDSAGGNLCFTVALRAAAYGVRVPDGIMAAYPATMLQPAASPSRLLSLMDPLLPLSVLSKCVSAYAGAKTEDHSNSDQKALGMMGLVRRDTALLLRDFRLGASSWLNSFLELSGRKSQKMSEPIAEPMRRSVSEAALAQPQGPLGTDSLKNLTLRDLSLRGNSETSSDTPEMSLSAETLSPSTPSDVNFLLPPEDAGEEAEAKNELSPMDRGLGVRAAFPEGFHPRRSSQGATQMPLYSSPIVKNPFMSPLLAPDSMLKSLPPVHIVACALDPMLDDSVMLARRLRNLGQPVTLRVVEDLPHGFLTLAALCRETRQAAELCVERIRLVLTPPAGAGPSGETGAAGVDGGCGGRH

[6] = Cmax in Sprague-Dawley rat at 0.5 mg/kg, iv and 1 mg/kg, po; format: ADME, organism-based; conditions: in vivo
In short: (§2)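 Male Sprague-Dawley rats, 12 weeks old, dosed by oral gavage and i.v. in 10% hydroxypropyl cyclodextrin in phosphate buffer pH 7.0, with one rat per time point. Plasma was diluted 1:1 in 10% methanol, centrifuged and quantified by turbulent-flow chromatography–tandem MS against plasma calibration curves (10-3000 ng/mL).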

[7] = Oral bioavailability in Sprague-Dawley rat at 1 mg/kg, po; format: ADME, organism-based; conditions: in vivo; in short: as §2

Cholinesterase, sequence (P06276 whole entry): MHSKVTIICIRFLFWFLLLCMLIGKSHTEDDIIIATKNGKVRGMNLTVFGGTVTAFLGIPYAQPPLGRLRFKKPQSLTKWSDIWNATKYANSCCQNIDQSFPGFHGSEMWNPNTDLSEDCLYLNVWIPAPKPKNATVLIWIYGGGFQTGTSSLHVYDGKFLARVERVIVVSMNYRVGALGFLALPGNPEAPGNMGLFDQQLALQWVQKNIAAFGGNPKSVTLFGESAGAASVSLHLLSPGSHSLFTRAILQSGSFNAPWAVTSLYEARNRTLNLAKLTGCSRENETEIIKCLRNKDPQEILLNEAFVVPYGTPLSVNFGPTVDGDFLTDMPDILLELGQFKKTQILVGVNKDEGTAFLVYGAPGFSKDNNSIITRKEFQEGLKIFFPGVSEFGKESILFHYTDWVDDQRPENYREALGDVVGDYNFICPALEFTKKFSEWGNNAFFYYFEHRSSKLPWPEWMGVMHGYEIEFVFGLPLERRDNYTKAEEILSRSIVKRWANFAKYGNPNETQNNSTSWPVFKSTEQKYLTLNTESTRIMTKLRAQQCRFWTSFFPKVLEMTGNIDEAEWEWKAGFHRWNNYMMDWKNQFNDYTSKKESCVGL
Acetylcholinesterase, sequence (P22303 whole entry): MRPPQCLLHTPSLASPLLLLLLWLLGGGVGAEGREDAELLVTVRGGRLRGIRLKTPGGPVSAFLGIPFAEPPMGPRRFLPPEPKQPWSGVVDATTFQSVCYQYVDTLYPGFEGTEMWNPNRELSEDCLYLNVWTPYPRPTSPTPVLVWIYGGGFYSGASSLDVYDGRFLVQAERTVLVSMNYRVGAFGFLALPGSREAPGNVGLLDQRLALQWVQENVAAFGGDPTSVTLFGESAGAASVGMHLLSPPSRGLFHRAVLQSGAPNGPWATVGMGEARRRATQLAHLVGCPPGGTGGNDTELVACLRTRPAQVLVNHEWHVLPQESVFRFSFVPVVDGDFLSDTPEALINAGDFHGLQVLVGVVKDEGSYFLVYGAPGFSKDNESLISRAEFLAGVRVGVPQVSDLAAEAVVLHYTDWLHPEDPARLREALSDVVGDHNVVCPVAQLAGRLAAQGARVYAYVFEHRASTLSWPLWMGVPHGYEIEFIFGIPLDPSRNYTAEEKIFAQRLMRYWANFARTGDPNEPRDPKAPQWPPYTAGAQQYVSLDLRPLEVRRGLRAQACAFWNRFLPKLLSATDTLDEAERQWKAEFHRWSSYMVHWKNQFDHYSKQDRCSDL

SMILES | IC50 [1] | IC50 [2] | other results
CN(C(=O)Oc1ccc(Oc2ccc(C(F)(F)F)cn2)cc1)c1ccc(Cl)cc1 | > 50 µM | > 50 µM | –
CN(C(=O)Oc1ccc(Oc2ccc(C(F)(F)F)cn2)cc1)c1ccccc1 | > 50 µM | > 50 µM | clearance [3]: 61 mL/min/kg; bioavailability [4]: 16%
CN(C(=O)Oc1ccc(Oc2ccc(Cl)cn2)cc1)c1ccccc1 | > 50 µM | > 50 µM | –
CN(C(=O)Oc1ccc(Oc2ccccc2)cc1)c1ccccc1 | > 50 µM | > 50 µM | IC50 [5]: > 5 µM
CN(C(=O)Oc1ccc(Oc2ncc(Cl)cc2Cl)cc1)c1ccccc1 | > 50 µM | > 50 µM | –
CC1CCCCN1C(=O)Oc1ccc(Oc2ccc(C(F)(F)F)cn2)cc1 (stereo not drawn) | > 50 µM | > 50 µM | IC50 [5]: > 5 µM
CN(C(=O)Oc1ccc(Oc2c(Cl)cncc2Cl)cc1)c1ccccc1 | > 50 µM | > 50 µM | –
O=C(Oc1ccc(Oc2ncc(Cl)cc2Cl)cc1)N1CCCC1 | > 50 µM | > 50 µM | –
Cc1cccc(N(C)C(=O)Oc2ccc(Oc3ccc(C(F)(F)F)cn3)cc2)c1 | > 50 µM | > 50 µM | –
CN(C(=O)Oc1ccc(Nc2ccc(C(F)(F)F)cn2)cc1)c1ccccc1 | > 50 µM | > 50 µM | –
CN(C(=O)Oc1ccc(Oc2ccc(C(F)(F)F)cn2)cc1)C(C)(C)C | > 50 µM | > 50 µM | IC50 [5]: > 5 µM
O=C(c1ccccc1)C1CCN(C(=O)Oc2ccc(Oc3ccc(C(F)(F)F)cn3)cc2)CC1 | > 50 µM | – | –
O=C(Oc1ccc(Oc2ncc(Cl)cc2Cl)cc1)N1CCOCC1 | > 50 µM | > 50 µM | –
O=C(Oc1ccc(Oc2ccc(C(F)(F)F)cn2)cc1)N1CCC(Cc2ccccc2)CC1 | > 50 µM | – | –
CC1CCCN(C(=O)Oc2ccc(Oc3ccc(C(F)(F)F)cn3)cc2)C1 (stereo not drawn) | > 50 µM | > 50 µM | –
CN(C(=O)Oc1ccc(Oc2ncc(C(F)(F)F)cc2Cl)cc1)c1ccccc1 | > 50 µM | > 50 µM | –
CN(C)C(=O)Oc1ccc(Oc2ncc(Cl)cc2Cl)cc1 | > 50 µM | > 50 µM | IC50 [5]: > 50 µM
CN(C(=O)Oc1ccc(Oc2ccc(C(F)(F)F)cn2)cc1)c1cccc(Cl)c1 | > 50 µM | > 50 µM | –
CC1CCN(C(=O)Oc2ccc(Oc3ccc(C(F)(F)F)cn3)cc2)CC1 | > 50 µM | > 50 µM | –

SMILES | IC50 [1] | IC50 [2] | other results
CCN(C(=O)Oc1ccc(Oc2ccc(C(F)(F)F)cn2)cc1)c1ccccc1 | – | – | IC50 [5]: > 5 µM
CN(C(=O)Oc1ccc(Oc2ccc(C(F)(F)F)cn2)cc1)C1CCCCC1 | > 50 µM | > 50 µM | IC50 [5]: > 5 µM
O=C(Oc1ccc(Oc2ccc(C(F)(F)F)cn2)cc1)N1Cc2ccccc2C1 | > 50 µM | > 50 µM | –
CCCCNC(=O)Oc1ccc(Oc2ncc(Cl)cc2Cl)cc1 | 19 µM | > 50 µM | –
COc1ccccc1N(C)C(=O)Oc1ccc(Oc2ccc(C(F)(F)F)cn2)cc1 | > 50 µM | > 50 µM | –
Cc1ccccc1N(C)C(=O)Oc1ccc(Oc2ccc(C(F)(F)F)cn2)cc1 | > 50 µM | > 50 µM | –
O=C(Oc1ccc(Oc2ccc(C(F)(F)F)cn2)cc1)N1CCCC1 | > 50 µM | > 50 µM | –
O=C(Oc1ccc(Oc2ccc(C(F)(F)F)cn2)cc1)N1CCc2ccccc2C1 | > 50 µM | > 50 µM | –
CN(C(=O)Oc1ccc(Oc2ccc(C(F)(F)F)cn2)cc1)c1ccccc1Cl | > 50 µM | > 50 µM | –
O=C(Oc1ccc(Oc2ccc(C(F)(F)F)cn2)cc1)N1CCCc2ccc(C(F)(F)F)cc21 | > 50 µM | > 50 µM | IC50 [5]: > 5 µM
O=C(Oc1ccc(Oc2ccc(C(F)(F)F)cn2)cc1)N1CCCCC1 | 8.2 µM | > 50 µM | –
COc1ccc(N(C)C(=O)Oc2ccc(Oc3ccc(C(F)(F)F)cn3)cc2)cc1 | > 50 µM | > 50 µM | –
Cc1ccc(N(C)C(=O)Oc2ccc(Oc3ccc(C(F)(F)F)cn3)cc2)cc1 | > 50 µM | > 50 µM | –
O=C(Oc1ccc(Oc2ccc(C(F)(F)F)cn2)cc1)N1CCc2ccccc21 | > 50 µM | > 50 µM | IC50 [5]: > 3 µM
CN(Cc1ccccc1)C(=O)Oc1ccc(Oc2ccc(C(F)(F)F)cn2)cc1 | > 50 µM | > 50 µM | –
CC(C)N(C)C(=O)Oc1ccc(Oc2ccc(C(F)(F)F)cn2)cc1 | > 50 µM | > 50 µM | IC50 [5]: > 5 µM
CC1CN(C(=O)Oc2ccc(Oc3ccc(C(F)(F)F)cn3)cc2)CC(C)O1 (stereo not drawn) | > 50 µM | > 50 µM | –
O=C(Oc1ccc(Oc2ccc(C(F)(F)F)cn2)cc1)N1CCOCC1 | > 50 µM | > 50 µM | Cmax [6]: 21 ng/mL; bioavailability [7]: 12%

— ChEMBL document CHEMBL1137574, “Synthesis and structure-activity relationship for a novel class of potent and selective carbamate-based inhibitors of hormone selective lipase with acute in vivo antilipolytic effects” (J Med Chem, 2007)
